FLuc inh counter: inhibits firefly luciferase, flagging false hits in luciferase inhibition screens; inhibition, % at 10 µM; AID 1006; ATPLite firefly luciferase biochemical luminescence, 10 min; 200,000 tested, 1.5% active;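 active = inhibition above about 50% when tested at 10 µM, limit read from the data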
Target sequence (P08659 whole entry, looked up): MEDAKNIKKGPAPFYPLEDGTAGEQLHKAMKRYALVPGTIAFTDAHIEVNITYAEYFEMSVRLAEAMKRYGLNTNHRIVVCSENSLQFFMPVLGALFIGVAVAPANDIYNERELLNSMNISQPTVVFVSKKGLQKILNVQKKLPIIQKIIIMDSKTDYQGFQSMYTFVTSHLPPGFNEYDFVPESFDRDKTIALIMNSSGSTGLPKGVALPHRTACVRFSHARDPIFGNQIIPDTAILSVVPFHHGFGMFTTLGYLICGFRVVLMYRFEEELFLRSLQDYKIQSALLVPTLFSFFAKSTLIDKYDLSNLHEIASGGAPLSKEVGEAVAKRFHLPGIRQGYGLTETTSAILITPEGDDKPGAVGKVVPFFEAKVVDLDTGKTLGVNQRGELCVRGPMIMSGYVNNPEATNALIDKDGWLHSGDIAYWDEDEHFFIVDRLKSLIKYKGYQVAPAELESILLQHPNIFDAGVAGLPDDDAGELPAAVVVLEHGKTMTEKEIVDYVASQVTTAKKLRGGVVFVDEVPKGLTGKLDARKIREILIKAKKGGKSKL
STAT1 blocker: reduces IFN-gamma driven STAT1 reporter signal; NIH 3T3 STAT1-luciferase reporter, luminescence; inhibition, % at 5.5 µM; 200,000 tested, 0.35% active;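 active = inhibition above a set limit, the mean inhibition across all tested compounds plus 3 SD, cut at about 34% in these data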;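 also: 0% = IFN-gamma with DMSO and 100% = IFN-gamma with 300 µM nifuroxazide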
STAT3 act-1: activators of IL-6 induced STAT3 signaling; AID 871; 190,000 tested, 0.91% active; U3A cells, IL-6 STAT3-luciferase reporter, luminescence; 100% = signal with IL-6 EC80 alone; activation (% of control), % at 5.6 µM;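 active = activation above the screen-wide mean of compound activation plus 3 SD, cut at about 130% in these data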;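 also: 0% = background luminescence of wells with medium and substrate only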
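Material: STAT3-luciferase reporter U3A cells. Controls: IL-6-treated wells, 100% activation. Read-out: % activation versus median of IL-6-stimulated wells. Probe or stimulus: IL-6 stimulus at 33 ng/mL final. Timing: compound 1 h, then IL-6 6 h at 37 °C. Signal: reporter luminescence signal.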
STAT1 act-1: activators of IFN-gamma induced STAT1 signaling. NIH 3T3 STAT1-luciferase reporter, luminescence; 100% = IFN-gamma alone, no compound. activation (% of control), % at 5.5 µM. 200,000 tested, 2.6% active. AID 932;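 active = activation above the screen-wide mean activation plus 3 SD, cut at about 130% in these data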;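 also: raw ratio to IFN-gamma control signal so 100% means no change and 0% no light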
STAT3 inh: reduces IL-6 driven STAT3 reporter signal; 190,000 tested, 0.89% active; inhibition, % at 5.5 µM; U3A cells, IL-6 STAT3-luciferase reporter, luminescence; host cell line lacks STAT1;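 active = inhibition above the mean inhibition across all screened compounds plus 3 SD, cut at about 44% in these data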;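 also: 0% = DMSO only wells and 100% = 100 µM nifuroxazide control wells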
FLuc stim CS: firefly luciferase counter-screen for stimulation assays | P08659 | ATPlite luciferase biochemical, luminescence, 10 min; 0 = ATP-free wells, 1 = DMSO control | activation factor at 10 µM | 200,000 tested, under 10 active | AID 1027;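 active = luciferase activation factor, scaled between plate controls, of at least 2 with compound at 10 µM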
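Assay system: Luciferase/luciferin reagent mix; Medium: PBS as buffer for the ATP substrate; Dosing: test compounds dosed from 2 mM stocks in 100% DMSO; Times: 10 min, room temperature; Signal: luminescence from luciferase reaction; Read-out: luciferase activation; Controls: No-ATP low control, compound-free enzyme-plus-ATP high control.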
STAT3 act-2: confirmation of STAT3 signaling activators | shares compounds with STAT3 act-1 | U3A STAT3-luciferase reporter, IL-6 potentiation, luminescence; U3A cells lack STAT1; 100 means same as IL-6 alone | potentiation (% of control), % at 5.7 µM | 1,200 tested, 64% active;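 active = percent activation of the STAT3 luciferase reporter above a set limit taken from the earlier primary screen, cut at about 130% in these data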;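 also: 0% = background signal of medium plus substrate and 100% = median of IL-6 with DMSO wells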
NFkB act 2: activates NF-kappaB, counter-screen to STAT3 activators; human cells, NF-kappaB reporter activation; activation (% of control), % at 5.7 µM; 1,200 tested, 11% active; shares compounds with STAT3 act-1; AID 1309; in the data active = activation above about 120%;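 also: reporter induced by TNF-alpha stimulation; 100% = median of stimulated DMSO wells and 0% = no signal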
STAT1 act-2: counter-screen for STAT3 activators: STAT1 activation | shares compounds with STAT3 act-1 | AID 1318 | NIH 3T3 STAT1-luciferase reporter, IFN-gamma, luminescence | activation (% of control), % at 5.7 µM | 1,200 tested, 13% active;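 active = activation above the solvent-only control well mean plus 3 SD, set per screening run, cut at about 120% in these data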;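 also: 100% = IFN-gamma with DMSO median signal so 100% means no change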
Numbers without * were called inactive. The list is not random: actives were taken first. Their share in the collection is about 4.9%.

For Cc1cccc2c1NC(=O)/C2=C\C(=O)c1cccs1 the results were FLuc inh counter 18, STAT1 blocker 3, STAT3 act-1 147*, STAT1 act-1 98, STAT3 inh -47, FLuc stim CS 0.8, STAT3 act-2 136*, NFkB act 2 107 and STAT1 act-2 92.
COc1ccc(-c2[nH]ncc2N=Nc2cc(C)cc(C)c2)cc1 was read as FLuc inh counter -3, STAT1 blocker -4, STAT3 act-1 99, STAT1 act-1 104, STAT3 inh 4 and FLuc stim CS 1.
For NNc1ncnc2sc3c(c12)CCC3 the results were FLuc inh counter 1, STAT1 blocker 19, STAT3 act-1 139*, STAT1 act-1 84, STAT3 inh -40, FLuc stim CS 1, STAT3 act-2 137*, NFkB act 2 102 and STAT1 act-2 92.
`Cc1ccc(NC(=O)CN(C)CC(=O)Nc2ccccc2C(=O)Nc2ccccc2)cc1` gave FLuc inh counter -5, STAT1 blocker 11, STAT3 act-1 147*, STAT1 act-1 90, STAT3 inh -49, FLuc stim CS 1, STAT3 act-2 123, NFkB act 2 103 and STAT1 act-2 104.
`COc1ccc(-c2[nH]n(-c3ccc([N+](=O)[O-])cc3)c(=O)c2C=NCC2CCCO2)cc1` (stereo not given) gave FLuc inh counter -10, STAT1 blocker 3, STAT3 act-1 93, STAT1 act-1 96, STAT3 inh 13 and FLuc stim CS 1.1.
Screening CN(C(=O)COC(=O)/C=C/c1ccc(S(=O)(=O)N2CCc3ccccc32)cc1)C1CCS(=O)(=O)C1 (stereo not given) returned FLuc inh counter -4, STAT1 blocker 2, STAT3 act-1 103, STAT1 act-1 97, STAT3 inh 4 and FLuc stim CS 1.
For COc1cc(/C=N/N=C2/NC(=O)C(c3ccccc3)S2)ccc1O (stereo not given) the results were FLuc inh counter -1, STAT1 blocker 7, STAT3 act-1 99, STAT1 act-1 95, STAT3 inh 11 and FLuc stim CS 1.
COC(=O)[C@@]1(Cc2ccc(F)cc2)[C@H]2c3cc(C(=O)N4CCCC4)n(CCc4c[nH]c5ccc(OC)cc45)c3C[C@H]2CN1C(=O)c1ccccc1 was read as FLuc inh counter -5, STAT1 blocker -6, STAT3 act-1 96, STAT1 act-1 106, STAT3 inh 2 and FLuc stim CS 1.
`CCOC(=O)c1c(NC(=O)CN2C(=O)NC3(CCC(C)CC3)C2=O)sc(C)c1-c1ccc(C)cc1` (stereo not given) gave FLuc inh counter -5, STAT1 blocker 4, STAT3 act-1 102, STAT1 act-1 96, STAT3 inh -2 and FLuc stim CS 1.1.
Screening COC(=O)c1[nH]c2cc(C)ccc2c1NC(=O)CN1CCCc2ccccc21 returned FLuc inh counter 2, STAT1 blocker -7, STAT3 act-1 156*, STAT1 act-1 106, STAT3 inh -55, FLuc stim CS 1, STAT3 act-2 143*, NFkB act 2 113 and STAT1 act-2 137*.
Screening CCOc1ccc(N(CC(=O)NC(C(C)C)C(C)C)S(=O)(=O)c2ccc(OC)c(OC)c2)cc1 returned FLuc inh counter -4, STAT1 blocker 4, STAT3 act-1 100, STAT1 act-1 95, STAT3 inh 8 and FLuc stim CS 1.
`O=C(Nc1nccs1)C1Cc2ccccc2CN1S(=O)(=O)c1ccc(F)cc1` (stereo not given) gave FLuc inh counter 6, STAT1 blocker -25, STAT3 act-1 138*, STAT1 act-1 123, STAT3 inh -44, FLuc stim CS 0.9, STAT3 act-2 128, NFkB act 2 126* and STAT1 act-2 148*.
`Oc1ccccc1-c1nc(N2CCN(Cc3ccccc3)CC2)c2ccccc2n1` gave FLuc inh counter -4, STAT1 blocker 2, STAT3 act-1 146*, STAT1 act-1 98, STAT3 inh -52, FLuc stim CS 1, STAT3 act-2 141*, NFkB act 2 104 and STAT1 act-2 101.
Screening CCOC(=O)c1[nH]c2ccccc2c1NC(=O)COC returned FLuc inh counter -6, STAT1 blocker 18, STAT3 act-1 168*, STAT1 act-1 84, STAT3 inh -70, FLuc stim CS 1.1, STAT3 act-2 165*, NFkB act 2 101 and STAT1 act-2 93.
O=C(c1ccccc1)c1ccc(N2CCNCC2)cc1 was read as FLuc inh counter 0, STAT1 blocker -22, STAT3 act-1 108, STAT1 act-1 120, STAT3 inh -7 and FLuc stim CS 1.
For COC(=O)/C(C#N)=C/c1c[nH]c2ccccc12 the results were FLuc inh counter -1, STAT1 blocker -22, STAT3 act-1 147*, STAT1 act-1 120, STAT3 inh -35, FLuc stim CS 1, STAT3 act-2 193*, NFkB act 2 129* and STAT1 act-2 160*.
CC(C)Cn1c(-c2cccs2)nc2ccccc21 was read as FLuc inh counter -5, STAT1 blocker -4, STAT3 act-1 100, STAT1 act-1 104, STAT3 inh -3 and FLuc stim CS 1.
`COc1ccc(S(=O)(=O)N2CCCCC2)cc1` gave FLuc inh counter -4, STAT1 blocker 7, STAT3 act-1 100, STAT1 act-1 94, STAT3 inh 3 and FLuc stim CS 1.
For Cc1nc2c(n1C1CCCCC1)C(=O)c1ccccc1C2=O the results were FLuc inh counter -1, STAT1 blocker -2, STAT3 act-1 170*, STAT1 act-1 102, STAT3 inh -70, FLuc stim CS 1, STAT3 act-2 137*, NFkB act 2 98 and STAT1 act-2 99.
Screening CC1CCc2nc(NC(=O)C3CC3)sc2C1 (stereo not given) returned FLuc inh counter 15, STAT1 blocker -22, STAT3 act-1 107, STAT1 act-1 120, STAT3 inh -3 and FLuc stim CS 0.8.
Screening CC1=NC(=O)C(N=Nc2ccccc2)N1c1ccccc1 (stereo not given) returned FLuc inh counter 8, STAT1 blocker -30, STAT3 act-1 163*, STAT1 act-1 121, STAT3 inh -71, FLuc stim CS 0.9, STAT3 act-2 162*, NFkB act 2 125* and STAT1 act-2 160*.
